Experimental data reported in ChEMBL document CHEMBL1154565, “Cytotoxic constituents of the roots of Ekmanianthe longiflora” (2000).
Converted amounts (≈) assume the structure as drawn. The source made the active and inactive calls. The calls are words filed in the database; no cut-off is given here.

How the values were obtained:
BC1 = experiment: (§1) Cytotoxicity against human BC1 cells; format: functional
Lo1 = experiment: (§2) Cytotoxicity against human […] cells; format: functional
Col2 = experiment: Cytotoxicity against human Col2 cells; format: functional; settings: for EC50: read-out: ED50 (the source's name)
KB = experiment: Cytotoxicity against human KB cells; format: functional; settings: for EC50: read-out: ED50 (the source's name)
KB-V [1] = experiment: (§3) Cytotoxicity against human multidrug resistant KB-V cells in presence of vinblastine; format: functional
KB-V [2] = experiment: (§4) Cytotoxicity against human multidrug resistant KB-V cells; format: functional
LNCaP = experiment: Cytotoxicity against human LNCaP cells; format: functional; settings: for EC50: read-out: ED50 (the source's name)
SW626 = experiment: Cytotoxicity against human SW626 cells; format: functional; settings: for EC50: read-out: ED50 (the source's name)
SK-N-SH = experiment: Cytotoxicity against human SK-N-SH cells; format: functional; settings: for EC50: read-out: ED50 (the source's name)
M109 (Mus musculus) = experiment: Cytotoxicity against mouse M109 cells; settings: for EC50: read-out: ED50 (the source's name)
[3] = as §1; format: functional; settings: read-out: ED50 (the source's name)
[4] = as §2; format: functional; settings: read-out: ED50 (the source's name)
[5] = as §3; format: functional; settings: KBV, read-out: ED50 (the source's name)
[6] = as §4; format: functional; settings: KBV, read-out: ED50 (the source's name)
P388 = experiment: Antitumor activity against mouse P388 leukemia system at 72 mg/kg, ip relative to control; format: functional; settings: route intraperitoneal
Method in brief: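 Six female CDF1 mice per group received 10^6 P-388 cells i.p. in 0.5 mL RPMI medium. Starting one day later, test compound was given i.p. daily for 5 days, with doses of 8, 24 and 72 mg/kg/injection. Read-out was survival, reported as % T/C (median survival of treated over control ×100). T/C ≥125% was taken as significant.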

SMILES: CC(C)=CC[C@H]1C(=O)c2ccccc2[C@@H](O)[C@@H]1O
- Activity (BC1): inactive
- Activity (Lo1): inactive
- Activity (Col2): inactive
- Activity (KB): inactive
- Activity (KB-V [1]): inactive
- Activity (KB-V [2]): inactive
- Activity (LNCaP): inactive
- Activity (SW626): inactive
- Activity (SK-N-SH): inactive
- Activity (M109 (Mus musculus)): inactive

SMILES: CC(=O)c1cc2c(o1)C(=O)c1ccccc1C2=O [NAPABUCASIN]
- EC50 [3]: 0.4 µg/mL (≈ 1.67 µM)
- EC50 [4]: 0.3 µg/mL (≈ 1.25 µM)
- EC50 (Col2): 0.4 µg/mL (≈ 1.67 µM)
- EC50 (KB): 0.2 µg/mL (≈ 0.833 µM)
- EC50 [5]: 0.9 µg/mL
- EC50 [6]: 0.9 µg/mL (≈ 3.75 µM)
- EC50 (LNCaP): 0.2 µg/mL (≈ 0.833 µM)
- EC50 (SW626): 0.2 µg/mL (≈ 0.833 µM)
- EC50 (SK-N-SH): 0.8 µg/mL (≈ 3.33 µM)
- EC50 (M109 (Mus musculus)): 0.9 µg/mL (≈ 3.75 µM)

SMILES: C=C(C)C1CC2=C(O1)C(=O)c1ccccc1C2=O (stereo not drawn) [DEHYDROISO-ALPHA-LAPACHONE]
- EC50 [3]: 1 µg/mL (≈ 4.16 µM)
- EC50 [4]: 0.2 µg/mL (≈ 0.832 µM)
- EC50 (Col2): 0.2 µg/mL (≈ 0.832 µM)
- EC50 (KB): 0.2 µg/mL (≈ 0.832 µM)
- EC50 [5]: 0.3 µg/mL
- EC50 [6]: 0.5 µg/mL (≈ 2.08 µM)
- EC50 (LNCaP): 0.2 µg/mL (≈ 0.832 µM)
- EC50 (SW626): 0.3 µg/mL (≈ 1.25 µM)
- EC50 (SK-N-SH): 0.2 µg/mL (≈ 0.832 µM)
- EC50 (M109 (Mus musculus)): 0.4 µg/mL (≈ 1.66 µM)

SMILES: CC(O)c1cc2c(o1)C(=O)c1ccccc1C2=O (stereo unspecified)
- EC50 [3]: 3.2 µg/mL (≈ 13.2 µM)
- EC50 [4]: 0.2 µg/mL (≈ 0.826 µM)
- EC50 (Col2): 1.8 µg/mL (≈ 7.43 µM)
- EC50 (KB): 0.5 µg/mL (≈ 2.06 µM)
- EC50 [5]: 1.2 µg/mL
- EC50 [6]: 2 µg/mL (≈ 8.26 µM)
- EC50 (LNCaP): 3.5 µg/mL (≈ 14.4 µM)
- EC50 (SW626): 0.3 µg/mL (≈ 1.24 µM)
- EC50 (SK-N-SH): 4 µg/mL (≈ 16.5 µM)
- T/C (P388): 110%
- EC50 (M109 (Mus musculus)): 1.8 µg/mL (≈ 7.43 µM)

SMILES: CC(C)(O)[C@H]1C[C@H]2C(=O)c3ccccc3[C@@H](O)[C@@H]2O1 (relative stereo)
- Activity (BC1): inactive
- Activity (Lo1): inactive
- Activity (Col2): inactive
- Activity (KB): inactive
- Activity (KB-V [1]): inactive
- Activity (KB-V [2]): inactive
- Activity (LNCaP): inactive
- Activity (SW626): inactive
- Activity (SK-N-SH): inactive
- Activity (M109 (Mus musculus)): inactive

SMILES: CC(C)=CC[C@H]1C[C@H](O)c2ccccc2C1=O
- Activity (BC1): inactive
- Activity (Lo1): inactive
- Activity (Col2): inactive
- Activity (KB): inactive
- Activity (KB-V [1]): inactive
- Activity (KB-V [2]): inactive
- Activity (LNCaP): inactive
- Activity (SW626): inactive
- Activity (SK-N-SH): inactive
- Activity (M109 (Mus musculus)): inactive

SMILES: CC1(C)CCC2=C(O1)C(=O)c1ccccc1C2=O [ALPHA-LAPACHONE]
- EC50 [3]: 6.7 µg/mL (≈ 27.7 µM)
- EC50 [4]: 5.3 µg/mL (≈ 21.9 µM)
- EC50 (Col2): 9.9 µg/mL (≈ 40.9 µM)
- EC50 (KB): 13 µg/mL (≈ 53.7 µM)
- EC50 [5]: 8.3 µg/mL
- EC50 [6]: 12.9 µg/mL (≈ 53.2 µM)
- EC50 (LNCaP): 7.1 µg/mL (≈ 29.3 µM)
- EC50 (SW626): 3 µg/mL (≈ 12.4 µM)
- EC50 (SK-N-SH): 5.1 µg/mL (≈ 21.1 µM)
- EC50 (M109 (Mus musculus)): 9 µg/mL (≈ 37.1 µM)

SMILES: CC(C)=CC[C@@H]1C(=O)c2ccccc2[C@@H](O)[C@@H]1O
- Activity (BC1): inactive
- Activity (Lo1): inactive
- Activity (Col2): inactive
- Activity (KB): inactive
- Activity (KB-V [1]): inactive
- Activity (KB-V [2]): inactive
- Activity (LNCaP): inactive
- Activity (SW626): inactive
- Activity (SK-N-SH): inactive
- Activity (M109 (Mus musculus)): inactive

SMILES: CC(C)=CC[C@@H]1C[C@H](O)c2ccccc2C1=O
- Activity (BC1): inactive
- Activity (Lo1): inactive
- Activity (Col2): inactive
- Activity (KB): inactive
- Activity (KB-V [1]): inactive
- Activity (KB-V [2]): inactive
- Activity (LNCaP): inactive
- Activity (SW626): inactive
- Activity (SK-N-SH): inactive
- Activity (M109 (Mus musculus)): inactive
